{
  "source": "ChEMBL document CHEMBL1275561",
  "about": "“In vitro activities of doripenem, a new broad-spectrum carbapenem, against recently collected clinical anaerobic isolates, with emphasis on the Bacteroides fragilis group” (2008)",
  "type_in_all_cases": "functional",
  "key": {"[1]": {"test_system": "Peptoniphilus asaccharolyticus", "test": "Antimicrobial activity against Peptoniphilus asaccharolyticus by agar dilution method", "procedure,_shortened": "(§1)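 Gram-positive anaerobes were tested by CLSI agar dilution on brucella agar enriched with 5% lysed defibrinated sheep blood and 1 μg/ml vitamin K1. Inoculum was log-phase growth at 0.5 McFarland, about 10^5 CFU/spot by replicator. Incubation was anaerobic, 37°C, 48 h. MIC was the lowest concentration with a marked growth change versus the drug-free plate. Eubacterium lentum ATCC 43055 was the control, and tests were repeated if it fell outside the CLSI range.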"}, "[2]": {"test_system": "[Clostridium] innocuum", "test": "Antimicrobial activity against Clostridium innocuum by agar dilution method"}, "[3]": {"test_system": "Finegoldia magna", "test": "Antimicrobial activity against Finegoldia magna by agar dilution method", "procedure,_shortened": "as §1"}, "[4]": {"test_system": "Clostridium subterminale", "test": "Antimicrobial activity against Clostridium subterminale by agar dilution method"}, "[5]": {"test_system": "Clostridium tertium", "test": "Antimicrobial activity against Clostridium tertium by agar dilution method"}, "[6]": {"test_system": "Cutibacterium acnes", "test": "Antimicrobial activity against Propionibacterium acnes by agar dilution method", "procedure,_shortened": "(§2)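 Log-phase isolates were adjusted to 0.5 McFarland, and about 10^5 CFU/spot was delivered by Steers replicator. Plates were incubated anaerobically at 37°C for 48 h. MIC was the lowest concentration giving a marked growth change versus the control plate. Eubacterium lentum ATCC 43055 was the QC strain, with repeats when out of range.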"}, "[7]": {"test_system": "Propionibacterium", "test": "Antimicrobial activity against Propionibacterium sp. by agar dilution method", "procedure,_shortened": "as §2"}, "[8]": {"test_system": "Cutibacterium acnes", "test": "Antimicrobial activity against Propionibacterium acnes assessed as resistant isolates by agar dilution method", "procedure,_shortened": "(§3)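 Agar dilution following CLSI on brucella agar with 5% lysed defibrinated sheep blood and 1 μg/ml vitamin K1, plates made on test day. Log-phase cells at 0.5 McFarland, about 10^5 CFU/spot by Steers replicator, 48 h anaerobic at 37°C. MIC read as the lowest concentration causing a marked growth change versus control. Resistance counted by CLSI anaerobe breakpoints. Eubacterium lentum ATCC 43055 served as control.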"}, "[9]": {"test_system": "[Clostridium] innocuum", "test": "Antimicrobial activity against Clostridium innocuum assessed as resistant isolates by agar dilution method", "conditions": "pooled result: one value given for 4 cell lines, strains, targets or settings"}, "[10]": {"test_system": "Finegoldia magna", "test": "Antimicrobial activity against Finegoldia magna assessed as resistant isolates by agar dilution method", "procedure,_shortened": "as §3"}, "[11]": {"test_system": "Parvimonas micra", "test": "Antimicrobial activity against Micromonas micros by agar dilution method", "procedure,_shortened": "as §1"}, "[12]": {"test_system": "Peptostreptococcus sp.", "test": "Antimicrobial activity against Peptostreptococcus sp. by agar dilution method", "procedure,_shortened": "as §2"}, "[13]": {"test_system": "Propionibacterium", "test": "Antimicrobial activity against Propionibacterium sp. assessed as resistant isolates by agar dilution method", "procedure,_shortened": "as §3"}, "[14]": {"test_system": "Clostridium perfringens", "test": "Antimicrobial activity against Clostridium perfringens by agar dilution method"}, "[15]": {"test_system": "Anaerococcus prevotii", "test": "Antimicrobial activity against Anaerococcus prevotii by agar dilution method", "procedure,_shortened": "as §1"}, "[16]": {"test_system": "Clostridioides difficile", "test": "Antimicrobial activity against Clostridium difficile by agar dilution method"}, "[17]": {"test_system": "Peptoniphilus asaccharolyticus", "test": "Antimicrobial activity against Peptoniphilus asaccharolyticus assessed as resistant isolates by agar dilution method", "conditions": "pooled result: one value given for 4 cell lines, strains, targets or settings", "procedure,_shortened": "as §3"}, "[18]": {"test_system": "Clostridium paraputrificum", "test": "Antimicrobial activity against Clostridium paraputrificum by agar dilution method"}},
  "data": [
    {"compound": "Cc1ncc([N+](=O)[O-])n1CCO", "note": "[METRONIDAZOLE]", "values": [
      {"measurement": "MIC50", "setting": "[1]", "value": 1, "unit": "µg/mL"},
      {"measurement": "MIC90", "setting": "[1]", "value": 32, "unit": "µg/mL"},
      {"measurement": "MIC50", "setting": "[2]", "value": 2, "unit": "µg/mL"},
      {"measurement": "MIC90", "setting": "[2]", "value": 2, "unit": "µg/mL"},
      {"measurement": "MIC", "setting": "[3]", "value": 0.5, "unit": "µg/mL"},
      {"measurement": "MIC50", "setting": "[3]", "value": 0.5, "unit": "µg/mL"},
      {"measurement": "MIC90", "setting": "[3]", "value": 0.5, "unit": "µg/mL"},
      {"measurement": "MIC50", "setting": "[4]", "value": 2, "unit": "µg/mL"},
      {"measurement": "MIC90", "setting": "[4]", "value": 2, "unit": "µg/mL"},
      {"measurement": "MIC50", "setting": "[5]", "value": 2, "unit": "µg/mL"},
      {"measurement": "MIC90", "setting": "[5]", "value": 2, "unit": "µg/mL"},
      {"measurement": "MIC50", "setting": "[6]", "value": 32, "unit": "µg/mL"},
      {"measurement": "MIC90", "setting": "[6]", "value": 32, "unit": "µg/mL"},
      {"measurement": "MIC50", "setting": "[7]", "value": 32, "unit": "µg/mL"},
      {"measurement": "MIC90", "setting": "[7]", "value": 32, "unit": "µg/mL"},
      {"measurement": "Activity", "setting": "[8]", "value": 94.4, "unit": "%"},
      {"measurement": "Activity", "setting": "[9]", "value": 5.6, "unit": "%"},
      {"measurement": "Activity", "setting": "[10]", "value": 0, "unit": "%"},
      {"measurement": "MIC50", "setting": "[11]", "value": 1, "unit": "µg/mL"},
      {"measurement": "MIC90", "setting": "[11]", "value": 32, "unit": "µg/mL"},
      {"measurement": "MIC50", "setting": "[12]", "value": 1, "unit": "µg/mL"},
      {"measurement": "MIC90", "setting": "[12]", "value": 32, "unit": "µg/mL"},
      {"measurement": "Activity", "setting": "[13]", "value": 92.3, "unit": "%"},
      {"measurement": "MIC50", "setting": "[14]", "value": 2, "unit": "µg/mL"},
      {"measurement": "MIC90", "setting": "[14]", "value": 4, "unit": "µg/mL"},
      {"measurement": "MIC50", "setting": "[15]", "value": 1, "unit": "µg/mL"},
      {"measurement": "MIC90", "setting": "[15]", "value": 32, "unit": "µg/mL"},
      {"measurement": "MIC", "setting": "[16]", "value": 0.5, "unit": "µg/mL"},
      {"measurement": "Activity", "setting": "[17]", "value": 34.1, "unit": "%"},
      {"measurement": "MIC50", "setting": "[18]", "value": 2, "unit": "µg/mL"},
      {"measurement": "MIC90", "setting": "[18]", "value": 2, "unit": "µg/mL"}
    ]}
  ]
}
